Assay outcomes from PubChem BioAssay.
This is a sample that favours compounds with a hit; in the whole collection about 3.5% have one here.
RGS4 pot: RGS4 potentiators or activators, primary screen, cell-based, HEK293 M3R inducible RGS4, calcium flux. B-score at 10 µM. 310,000 compounds, 0.92% hits. carbachol calcium flux Fluo4; active compounds read low. AID 463111, 2010;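 active = B-score of the integrated calcium signal more than 4 SD below the library mean, with starting fluorescence not abnormally high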;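 also: negative B-score means reduced calcium response which marks RGS4 activation or potentiation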
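test system = M3R-expressing HEK293 line, RGS4 induced by doxycycline | probe or stimulus = carbachol at ECmax as muscarinic agonist stimulus | timing = dye loading 30 min 37 °C, buffer rest 30 min RT | signal = calcium dye Fluo4 fluorescence | evaluation = B score from integrated fluorescence ratio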
MrgX1 agonist: agonists of human MrgX1 receptor, primary screen, HEK293 cells, Fluo-4 calcium flux; Mas-related G-protein coupled receptor member X1 (Homo sapiens), Q96LB2; Fluo-4 calcium fluorescence, agonist mode; active compounds read high; B-score at 10 µM; 310,000 compounds, 0.44% hits; AID 588627, 2011;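 active = calcium response B-score plate-corrected fluorescence ratio at least 3 library SD, with starting fluorescence B-score inside 5 SD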
Target sequence (Q96LB2 whole entry, looked up): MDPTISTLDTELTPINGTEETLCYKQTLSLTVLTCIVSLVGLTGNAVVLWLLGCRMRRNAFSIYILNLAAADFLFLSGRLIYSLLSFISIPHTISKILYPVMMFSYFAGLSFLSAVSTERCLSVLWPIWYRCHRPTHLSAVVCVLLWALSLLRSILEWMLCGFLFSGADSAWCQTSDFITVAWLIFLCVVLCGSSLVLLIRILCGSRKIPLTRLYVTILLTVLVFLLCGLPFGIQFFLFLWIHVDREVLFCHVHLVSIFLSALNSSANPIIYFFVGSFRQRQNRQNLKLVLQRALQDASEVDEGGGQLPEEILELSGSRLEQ
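Test system: Stable human MrgX1 HEK293 cell line | Schedule: Overnight plating before 1 h dye loading | Read-out basis: Baseline-normalised fluorescence change ratio, B-scored | Detection: Kinetic calcium dye fluorescence, Fluo-4 NW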
RGS4 inh: RGS4 inhibitors, primary screen, cell-based, HEK293 M3R inducible RGS4, calcium flux. Regulator of G-protein signaling 4 (Homo sapiens), P49798. Fluo-4 calcium flux; active compounds read high; triggered by carbachol at its EC20. B-score at 10 µM. 310,000 compounds, 0.45% hits. AID 463165, 2010;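 active = B-score, a plate-corrected calcium signal, over three deviations above library mean, with baseline fluorescence within five deviations of library mean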;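 also: RGS4 expression induced by doxycycline in cells with stable M3 receptor; B-score is computed from the integrated fluorescence ratio over baseline after carbachol; higher B-score means a larger calcium signal and so more RGS4 inhibition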
Target sequence (P49798 whole entry, looked up): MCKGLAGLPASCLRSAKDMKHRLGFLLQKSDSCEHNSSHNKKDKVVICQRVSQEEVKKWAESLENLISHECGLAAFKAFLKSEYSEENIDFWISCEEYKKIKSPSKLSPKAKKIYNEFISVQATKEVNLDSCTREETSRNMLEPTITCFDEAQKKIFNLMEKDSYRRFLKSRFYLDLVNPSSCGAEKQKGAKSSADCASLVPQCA
MrgX1 antagonist: antagonists of human MrgX1 receptor, primary screen, HEK293 cells, Fluo-4 calcium flux. BAM8-22 antagonism; active compounds read low. B-score at 10 µM. 310,000 compounds, 1.3% hits;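 active = calcium-response B-score plate-corrected more than 3 library SD below zero, starting fluorescence within 5 deviations, no agonist response on first addition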;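 also: peak minus trough fluorescence over baseline after final BAM8-22 challenge near maximal dose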
MrgX1 PAM: positive allosteric modulators of MrgX1, primary screen, HEK293 cells, Fluo-4 calcium flux; 310,000 compounds, 0.63% hits; FDSS; active compounds read high; B-score at 10 µM; Mas-related G-protein coupled receptor member X1 (Homo sapiens), Q96LB2;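 active = plate-corrected calcium response at least 3 library SD above typical, normal starting fluorescence, not activating the receptor alone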;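 also: compound read alongside a low EC10 to EC30 dose of BAM8-22 agonist; peak minus trough fluorescence over baseline measured at the second addition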
Large screens that a line does not name were inactive.

COc1cc(/C=C2/C(=N)N3C(=NC2=O)SN=C3S(C)(=O)=O)ccc1OS(=O)(=O)c1ccc(C)cc1	MrgX1 PAM 10.4
O=C(CCN1C(=O)/C(=C/C=C/c2ccccc2)SC1=S)Nc1nc2ccccc2s1	none
CC(C)[C@H](NC(=O)C1CC(=O)N(c2ccc3c(c2)OCO3)C1)C(=O)NC1CCCC1 (stereo not given in full)	none
Oc1ccccc1/C=N/n1cnn(Cc2ccccc2Cl)c1=S	MrgX1 antagonist -6.13
NC(=O)NC(=O)C(Nc1ccc(N2CCCCC2)cc1)c1ccccc1 (stereo not given)	RGS4 pot -9.1
CCOC(=O)C1(CCCc2ccccc2)CCN(C(=O)CN2CCOC2=O)CC1	MrgX1 PAM 7.3
CN(C)c1ccc(C=C2C(=O)OC(C)(C(C)(C)C)OC2=O)cc1 (stereo not given)	none
C#CCOCCOCCOCCNc1nc(N2CCN(C(=O)CCCCCCCCCCNC(=O)[C@H]([C@@H](C)CC)n3cc(CCCCN=C(N)N)nn3)CC2)nc(N2CCN(C(=O)CCCCCCCCCCNC(=O)[C@@H]([C@H](C)O)n3cc(C)nn3)CC2)n1	none (no result: RGS4 pot, RGS4 inh)
NC(=S)N=Nc1ccc(NN=C(N)N)cc1	MrgX1 agonist 31
CCOC(=O)Cc1csc(NC(=O)CCCC(=O)O)n1	none
COc1cc(/C=N/NC(=O)c2ccc(N)cc2)ccc1OC(=O)c1cccc(C)c1	RGS4 pot -8.5, MrgX1 antagonist -5.6
COc1ccc(-c2nnc(SCC(=O)c3ccc(C)o3)o2)cc1	none (no result: MrgX1 agonist, MrgX1 antagonist, MrgX1 PAM)
CCOC(=O)N1[C@@H]2C=C(C)[C@@H]2[C@@H]2[C@@H](C)C(=O)N21	none
COc1ccccc1CNC(=O)CNC(=O)c1ccc(Br)o1	none
N=C1C2=C3Sc4ccccc4N3CCCC2=NN1c1cccc(S(=O)(=O)O)c1	none
COc1ccc(CN(C)CC(=O)Nc2ccccc2-c2ccccc2)c(OC)c1	none
N#CC1=C(N)SC(N)=C(C#N)C1CCC1CCCCC1	MrgX1 antagonist -8.8
CN(Cc1ccccc1C#N)S(=O)(=O)c1cccs1	none
Cc1n[nH]c(C)c1N=Nc1cc(Cl)ccc1Cl	MrgX1 antagonist -5.4
Cc1cccc[n+]1C1C(c2ccccc2)C(C#N)=C(C(=C=[N-])C#N)NC1(O)C1CC1 (stereo not given)	MrgX1 agonist 43
COc1cccc(-c2cc3c(-n4cccc4)ncnc3o2)c1	RGS4 pot -7.1
CCOC(=O)C1=C(c2ccccc2)NC(=S)NC1c1ccc(C)c([N+](=O)[O-])c1 (stereo not given)	MrgX1 antagonist -4.89
CCOc1ccc(C(=O)NCC(=O)N2CCN(C/C=C/c3ccccc3)CC2)cc1OCC	RGS4 pot -7.16
Cc1cccc(C(=O)Nc2ccc(C(=O)/C=C/c3cccnc3)cc2)c1	none
O=C(Nc1ccc(Cl)c(Cl)c1)OCCNC(=O)c1cccc(Cl)c1	MrgX1 antagonist -5.34
Cc1ccc(C)n1-c1ccc(C(=O)N/N=C/c2ccncc2)cc1	MrgX1 PAM 10
CC(C)NCC(O)COCCOc1ccc(C(C)(C)C)cc1 (stereo not given)	MrgX1 antagonist -5.23
O=C(OC(C(=O)Nc1cc(Cl)cc(Cl)c1)c1ccccc1)C1=COCCO1 (stereo not given)	MrgX1 antagonist -5.3
Cc1cc(C(=O)NNC(=O)c2cccs2)nn1C(C)(C)C	MrgX1 antagonist -7.2
CCOC(=O)Cn1cc(Cl)c(=O)c(Cl)c1	none
O=C(CSc1nnc(C2CCCCC2)o1)Nc1ccccc1Cl	none
Cc1cccc(N(C(=O)c2snc(C(N)=O)c2N)C(C(=O)NCC2CCCO2)c2cccs2)c1 (stereo not given)	MrgX1 antagonist -4.7
C=CCOc1cccc(C2/C(=C(/O)c3ccc(Cl)cc3)C(=O)C(=O)N2CCN2CCOCC2)c1 (stereo not given)	MrgX1 antagonist -5
COc1ccc(NC(=S)N(Cc2ccc(Cl)cc2)Cc2ccc(C(=O)O)cc2)cc1Cl	MrgX1 antagonist -4.64
COC(=O)c1cccc(Cn2c(Cl)c(/C=N/Nc3ccccc3C)sc2=O)c1	MrgX1 antagonist -8.09
CCCNC(=O)c1ccc(COc2ccc(CCC)cc2OC)o1	none
CC(=O)Oc1cc(O)c2c(=O)c(OC(C)=O)c(-c3ccc(OC(C)=O)c(OC(C)=O)c3)oc2c1	MrgX1 PAM 8
Cc1ccc(SCC(=O)Nc2ccc(N3CCN(C)CC3)c(F)c2)c(C)c1	RGS4 pot -7.6
O=C(Nc1cccc(Cl)c1)Nc1ccc2nccnc2c1	MrgX1 antagonist -4.7
COc1ccc(N2CC(C(=O)NCCc3ccc(Cl)cc3)CC2=O)c(OC)c1 (stereo not given)	none
Cc1ccc(S(=O)(=O)N2[C@@H](c3ccccc3)C(C(=O)O)=CC[C@H]2c2cccc(Cl)c2)cc1	MrgX1 PAM 7.4 (no result: RGS4 pot, RGS4 inh)
O=C(O)c1ccc(N=Nc2c(O)[nH]c3ccccc23)cc1	none
CC(C)COc1cccc(C(=O)NC(=S)Nc2cccc(NC(=O)c3ccccc3Cl)c2)c1	none
Cn1c(=O)c2c(nc(SCC(=O)c3ccccc3F)n2C)n(C)c1=O	MrgX1 antagonist -7
O=C1C2C3C=CC(CO)(O3)C2C(=O)N1c1ccccc1-c1ccccc1 (stereo not given)	MrgX1 agonist 33.8 (no result: RGS4 pot, RGS4 inh)
COc1cc(/C=C/c2[nH]c(=O)[nH]c(=O)c2[N+](=O)[O-])cc(OC)c1O	none
Cc1ccc(C(=O)Nc2ccccc2[N+](=O)[O-])cc1S(=O)(=O)N1CCOCC1	MrgX1 PAM 8.03
CCC(C)C(NS(=O)(=O)c1ccc(C)cc1)C(=O)NCCCN1CCOCC1 (stereo not given)	none
COc1cccc(C(=O)NNC(=O)Cc2ccc(Cl)cc2)c1	MrgX1 antagonist -7
CC(C)(C)c1ccc(-n2ncc3c2CCCC3NC(=O)C2(C(N)=O)CC2)cc1 (stereo not given)	none
Cn1cccc1/C=N/n1c(-c2ccc(Cl)cc2Cl)n[nH]c1=S	MrgX1 agonist 27
COc1ccc(N(CC(=O)NC2CCCCC2)C(=O)CCC(=O)Nc2nc(C)cs2)cc1OC	none
CC(=O)Oc1ccc(C(=O)Nc2cccc(C(=O)Nc3ccccc3C(=O)O)c2)cc1	none
O=C(NC(=S)Nc1ccccc1N1CCCC1)c1cccs1	none
CC1CN(S(=O)(=O)c2cccc(C(=O)NCCC3=CCCCC3)c2)CC(C)O1 (stereo not given)	none
OCC1CCCN(c2nc(CN3CCCCC3)nc3scc(-c4ccccc4)c23)C1 (stereo not given)	none
O=C1/C(=N/n2cnnc2)c2ccccc2N1Cc1ccccc1	MrgX1 agonist 44.6
